From PubChem BioAssay
PP5 inh = PP5 phosphatase inhibitors, primary screen, biochemical, fluorescence; Serine/threonine-protein phosphatase 5 (Homo sapiens), P53041; purified PP5c, OMFP substrate fluorescence; inhibition, % at 6.7 µM; 0.18% of 320,000 active; AID 1987, 2009;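 active means inhibition above the campaign's mean inhibition across all tested compounds plus 3 SD, cut at about 9.5% in these data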;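 further: 0% = DMSO only and 100% = 100 µM cantharidin control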
STEP block = STEP phosphatase inhibitors, primary screen, biochemical, fluorescence intensity, uHTS; 0.25% of 360,000 active; inhibition, % at 20 µM; recombinant STEP, OMFP fluorogenic substrate; Tyrosine-protein phosphatase non-receptor type 5 (Homo sapiens), P54829; AID 588621, 2011;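 active means inhibition at 20 µM, scaled per plate between control wells, above about 37%, limit read from the data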;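 further: 0% = DMSO with enzyme and substrate and 100% = substrate only without enzyme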
Target sequence (P54829 whole entry, looked up): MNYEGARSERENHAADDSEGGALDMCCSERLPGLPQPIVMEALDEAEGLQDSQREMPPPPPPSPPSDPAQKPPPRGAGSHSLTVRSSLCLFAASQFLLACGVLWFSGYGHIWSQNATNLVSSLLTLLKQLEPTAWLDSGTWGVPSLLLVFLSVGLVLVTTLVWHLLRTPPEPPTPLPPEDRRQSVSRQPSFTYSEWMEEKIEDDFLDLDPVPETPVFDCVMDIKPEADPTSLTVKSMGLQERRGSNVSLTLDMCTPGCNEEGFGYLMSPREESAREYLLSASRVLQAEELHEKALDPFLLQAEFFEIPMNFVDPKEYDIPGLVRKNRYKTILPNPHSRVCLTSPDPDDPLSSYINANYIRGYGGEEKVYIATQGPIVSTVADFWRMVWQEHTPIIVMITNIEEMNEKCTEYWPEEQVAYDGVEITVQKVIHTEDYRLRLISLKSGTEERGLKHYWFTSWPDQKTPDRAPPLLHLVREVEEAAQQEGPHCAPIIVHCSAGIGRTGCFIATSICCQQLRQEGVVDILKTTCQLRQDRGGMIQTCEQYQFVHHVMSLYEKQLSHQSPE
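Measure: Control-normalized % inhibition with plate pattern correction | Test system: STEP phosphatase, cell-free reaction | Medium: pH 6.0 Bis-Tris with DTT and Tween 20 | Technique: Fluorescence, 480/540 nm | Times: Reaction 20 min, ambient temperature | Doses: Single compound dose of 20 µM, 1% DMSO final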
LMPTP block = LMPTP phosphatase inhibitors, primary screen, biochemical, fluorescence intensity, uHTS | Low molecular weight phosphotyrosine protein phosphatase (Homo sapiens), P24666 | recombinant LMPTP-A, OMFP fluorogenic substrate | inhibition, % at 20 µM | 0.22% of 360,000 active | AID 651560, 2012;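 active means compounds that cut the enzyme signal by at least half of the control window in the single-dose screen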;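 further: plate controls were DMSO wells with enzyme plus substrate for no effect and substrate without enzyme for full effect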
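Buffer or medium: Bis-Tris pH 6.0, DTT, detergent; Assay system: LMPTP-A enzyme; Quantity: 0.625 nM enzyme; Detection: endpoint fluorescence intensity; Times: 50 min dark incubation at room temperature; Controls: substrate-only low control, DMSO enzyme-plus-substrate high control; Doses: single 20 µM dose; Read-out: percent inhibition versus substrate-only and uninhibited controls; Reagent: 400 µM OMFP.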
PP1 counter = PP1-alpha phosphatase inhibitors, primary screen, counter-screen for PP5 inhibitor project, biochemical, fluorescence, OMFP substrate, single point | purified PP1alpha | 0.9% of 320,000 active | Serine/threonine-protein phosphatase PP1-alpha catalytic subunit (Homo sapiens), P62136 | inhibition, % at 6.7 µM | AID 2235, 2010;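 active means inhibition above the mean inhibition of all tested compounds plus 3 SD, computed separately for each screening campaign, cut at about 15% in these data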
Scp1 inh = Scp-1 phosphatase inhibitors, primary screen, biochemical, colorimetric, uHTS; Recombinant Scp1, phosphopeptide, malachite green phosphate absorbance; inhibition, % at 20 µM; 0.88% of 340,000 active;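 active means inhibition above about 50% at 20 µM, limit read from the data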;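 further: plate controls were DMSO wells with enzyme for no effect and wells lacking enzyme for full effect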
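Test system – truncated SCP-1 phosphatase (76-261aa) · Reagent – Phosphorylated 17-residue peptide substrate · Incubation – 45 min room-temperature reaction, 5 min colour, 30 min stabiliser · Detection – colorimetric phosphate reagent with accelerator and stabiliser, absorbance at 630 nm · Measure – % inhibition at 20 µM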
PP5 inh confirm = PP5 phosphatase inhibitors, confirmation, biochemical, fluorescence, human; Purified PP5, fluorogenic phosphatase substrate; AID 2331, 2010; inhibition, % at 6.7 µM; 22% of 460 active; shares compounds with PP5 inh; in the data active means inhibition above about 9.5%
PP1 counter 3x = PP1 phosphatase inhibitors, counter-screen for PP5 inhibitor project, biochemical, fluorescence, triplicate; PP1 enzyme, fluorescent phosphatase substrate; 4% of 460 active; shares compounds with PP5 inh; inhibition, % at 6.7 µM; in the data active means inhibition above about 16%
* marks the source's active call; other numbers are inactive results; . = not tested or not shown. Compounds with a hit are over-represented: about 1.9% of the library has one in this group of screens.

SMILES	PP5 inh	STEP block	LMPTP block	PP1 counter	Scp1 inh	PP5 inh confirm	PP1 counter 3x
O=C(Nc1ccc(OCC(F)(F)C(F)F)c(C(F)(F)F)c1)c1ccccc1O	11*	-4	4	2	-17	6	5
Cc1ccc(S(=O)(=O)/N=C2/C=C(Sc3ncn[nH]3)C(=O)c3ccccc32)c(C)c1	13*	.	.	3	.	36*	15
COc1ccc(NC(=O)CN(C)C(=O)c2c(C)nn(Cc3ccc(C)cc3)c2Cl)cc1	2	-1	-1	0	-6	.	.
Cn1c(=O)c2c(nc(NCc3cccnc3)n2Cc2cccc(C(F)(F)F)c2)n(C)c1=O	3	-2	1	1	-7	.	.
Cc1cccc(OCC(=O)N=Nc2c(O)[nH]c3ccc([N+](=O)[O-])cc23)c1	-2	.	.	2	-6	.	.
COc1ccc(C=C2SC(=S)NC2=O)cc1	.	-4	-2	.	11	.	.
Cc1cc(=O)n2[nH]c(-c3ccco3)nc2n1	2	-3	-2	-1	3	.	.
c1ccc2c(c1)ncn2CCCOc1ccc2c(c1)CCC2	1	7	3	4	-5	.	.
O=C(N/N=C/c1ccc(-c2cccc([N+](=O)[O-])c2)o1)c1cccs1	3	1	3	2	-9	.	.
Cc1nn(Cc2c(F)c(F)c(F)c(F)c2F)c(C)c1NC(=O)c1ccc(COc2ccc(Cl)cc2Cl)o1	10*	1	9	10	-3	3	2
COC(=O)C1(C)NC(c2ccc(Cl)cc2)C2C(=O)N(c3ccccc3)C(=O)C21 (stereo not drawn)	2	0	-1	-4	-4	.	.
O=C(N/N=C\c1c(O)ccc2ccccc12)c1ccc(Cn2cccn2)o1	19*	0	-1	5	-8	-4	15
CCOc1ccc(NC(=O)COC(=O)CCCc2c[nH]c3ccccc23)cc1	9.8*	2	3	3	-6	1	3
Cc1nnc(NC(=O)C2C3C=CC(O3)C2C(=O)O)s1 (stereo not drawn)	16*	.	.	1	.	16*	13
CCOC(=O)c1c(NC(=O)C2C3CCC(O3)C2C(=O)O)sc2c1CCCC2 (stereo not drawn)	14*	0	-2	9	-2	11*	7
Cc1nc2c(ncn2-c2ccccc2)c(=O)n1NC(=O)CN1CCCCC1	13*	2	0	2	-11	-5	-4
Cc1ccc(C(=O)NNc2cc(N3CCCC3)nc(N3CCCC3)n2)cc1	17*	.	.	12	-2	40*	-1
C=CCn1c(=NC(=O)c2ccc(S(=O)(=O)N3CCc4ccccc4C3)cc2)sc2cc(S(N)(=O)=O)ccc21	-1	3	0	2	-5	.	.
CCCCC1=NN(C(=O)c2cocc2C)C(O)(C(F)(F)F)C1 (stereo not drawn)	13*	0	0	-1	-7	-3	-4
CCc1ccc(NC(=O)CN(CC(=O)Nc2ccc(CC)cc2)CC(C)O)cc1 (stereo not drawn)	11*	0	2	6	-4	8	5
O=[N+]([O-])c1ccc(O)c(-c2nn[nH]n2)c1	30*	-4	0	1	-10	18*	-5
COC(=O)CCC(=O)OC1(C)C(=O)C=C2C=C(C3CC3)N(CCCCO)C=C2C1=O (stereo not drawn)	14*	0	0	7	-8	34*	2
COC/C=C/C1=CC2=CC(=O)C(C)(OC(=O)C3CCCC3)C(=O)C2=CO1 (stereo not drawn)	4	2	3	-1	4	.	.
O=c1c2ccccc2ncn1CCOc1ccccc1[N+](=O)[O-]	1	1	0	4	-8	.	.
Cc1cccc(-c2nnc(NC(=O)c3ccc(Cl)cc3)o2)c1	9.6*	3	-1	11	-9	1	24*
SMILES	PP5 inh	STEP block	LMPTP block	PP1 counter	Scp1 inh	PP5 inh confirm	PP1 counter 3x
O=C(O)C1CSC(c2ccncc2)N1 (stereo not drawn)	1	-3	-4	-1	4	.	.
O=C(CCN1CCN(CCO)CC1)Nc1ccc(OCc2ccccc2)cc1	10*	2	-1	-5	-5	-2	-3
COc1cccc(C(=O)C[n+]2ccccc2/C=N/O)c1	-1	-1	-3	-2	-7	.	.
Cc1ccc(NC(=O)CN(C)C(=O)c2cccnc2Nc2cccc(C(F)(F)F)c2)cc1	11*	-3	5	10	1	9	10
O=C(Nc1nnc(C2=COCCO2)o1)c1ccc(S(=O)(=O)N2CCCC2)cc1	4	2	-2	-1	-10	.	.
COc1cccc(NC(=O)CN(C)C(=O)c2ccccc2OCC(=O)Nc2cccc(C(F)(F)F)c2)c1	0	-5	2	-3	-9	.	.
CCn1c(=O)c(C(=O)NCc2ccc(Cl)cc2)c(O)c2ccccc21	.	0	3	.	-18	.	.
COC(=O)c1ccc(CNCC(O)COc2ccc(-c3ccccc3)cc2)cc1 (stereo not drawn)	5	2	4	8	-1	.	.
O=C(Nc1ccc(OC(F)(F)F)cc1)C1CCCN(C(=O)c2ccc(Cl)cc2)C1 (stereo not drawn)	14*	2	4	0	-9	4	3
CCOc1ccc(N=C/C=C/c2ccccc2)c(O)c1	9.9*	4	5	7	-14	1	0
Cc1ccc(NC(=S)Nc2nc(CC(=O)Nc3ccccc3)cs2)cc1	10*	-4	-1	10	-6	-6	2
O=C(CCCN1C(=O)NC2(CCCC2)C1=O)N1CCN(S(=O)(=O)c2ccccc2)CC1	-1	-1	-1	1	-26	.	.
NC(=O)c1cccn1-c1ncc(C(F)(F)F)cc1Cl	-3	1	0	-1	-3	.	.
Cc1ccc(NC(=O)C2C3C=CC(O3)C2C(=O)O)cc1C (stereo not drawn)	23*	-1	0	2	0	4	23*
Cc1ccc(-c2c(C)sc(NC(=O)C3C4CCC(O4)C3C(=O)O)c2C(=O)OC(C)C)cc1 (stereo not drawn)	13*	-3	-1	9	-12	-3	3
